The values that follow come from ChEMBL document CHEMBL5113557, “Structural Basis for Inhibition of Mutant EGFR with Lazertinib (YH25448)” (ACS Med Chem Lett, 2022).

Assay [1] deals with T1, Receptor tyrosine-protein kinase erbB-2 (Homo sapiens, UniProt P04626). Description: Inhibition of recombinant human N-terminal GST-tagged HER2 wild type (679 to 1255 residues) expressed in baculovirus infected Sf9 insect cells using AQT0794 measured up to 240 mins by fluorescence assay. An outline of the steps: (§1)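 Time-dependent kinetic assay on the HER2 kinase domain with 1000 μM ATP and 15 μM Sox-based substrate sensor. Data come from a single experiment run in duplicate. kinact and Ki were obtained from a two-step fit, and errors are the standard error from the fit.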

Assay [2] deals with BaF3. Description: Antiproliferative activity against mouse BAF3 cells harboring EGFR L858R/T790M mutant after 72 hrs by resazurin dye-based fluorescence assay. Format: functional, cell-based. Conditions: BaF3, 72 h. An outline of the steps:
(§2)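 Ba/F3 cells engineered to express each target were exposed to inhibitor for 72 h, after which proliferation was measured.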
On the technique in general: The colour change of resazurin is a common sign of viable cells or microbes.

The test system of assay [3] is Epidermal growth factor receptor (Homo sapiens), P00533 [L858R,T790M]. Conditions: NCI-H1975, dose 5-50 nM, time 2.0 hrs.
For assay [4], the target named is T1, Receptor tyrosine-protein kinase erbB-2. Nature of the assay: Inhibition of HER2 in human BT474 cells assessed as reduction in autophosphorylation at Y1221/1222 residue at 5 to 100 nM after 6 hrs by Western blot analysis. Format: cell-based. Conditions: BT-474, dose 5-100 nM. The method in brief:
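BT474 HER2-overexpressing breast cancer cells were treated with inhibitor at a range of doses for 6 h. Phospho-HER2 (pY1221/1222) was detected by Western blot. The blots shown are representative of three independent experiments.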
(Immunoblotting shows a protein as a band on a membrane.)

The subject of assay [5] is BaF3. Description: Antiproliferative activity against mouse BAF3 cells harboring EGFR L858R mutant after 72 hrs by resazurin dye-based fluorescence assay. Format: functional, cell-based. The following applies: BaF3, 72 h. The method in brief: as §2
The species entered for assay [6] is Homo sapiens. Nature of the assay: Selectivity ratio of Kinact for human N-terminal GST-tagged EGFR (669 to 1210 residues) (unknown origin) L858R/T790M mutant to Kinact for human N-terminal GST-tagged EGFR wild type (669 to 1210 residues) (unknown origin).
The target in assay [7] is T1, Receptor tyrosine-protein kinase erbB-2. Nature of the assay: Inhibition of recombinant human N-terminal GST-tagged HER2 wild type (679 to 1255 residues) expressed in baculovirus infected Sf9 insect cells assessed as Kinact/Ki ratio using AQT0794 measured up to 240 mins by fluorescence assay. The method in brief:
as §1

The subject of assay [8] is BaF3. Nature of the assay: Antiproliferative activity against mouse BAF3 cells harboring HER2 wild type after 72 hrs by resazurin dye-based fluorescence assay. In kind it is functional, cell-based. Conditions: BaF3, 72 h. The method in brief:
as §2

The species named for assay [9] is Homo sapiens. Description: Selectivity ratio of Kinact/Ki for human N-terminal GST-tagged EGFR (669 to 1210 residues) (unknown origin) L858R/T790M mutant to Kinact/Ki for human N-terminal GST-tagged EGFR wild type (669 to 1210 residues) (unknown origin).
Assay [10] addresses Epidermal growth factor receptor (Homo sapiens, UniProt P00533, L858R/T790M). Nature of the assay: Inhibition of recombinant human N-terminal GST-tagged EGFR (669 to 1210 residues) (unknown origin) L858R/T790M mutant expressed in baculovirus infected Sf21 insect cells using AQT0734 as substrate measured up to 240 mins by fluorescence assay.
For assay [11], the target named is T1, Receptor tyrosine-protein kinase erbB-2. Nature of the assay: Inhibition of recombinant human N-terminal GST-tagged HER2 wild type (679 to 1255 residues) expressed in baculovirus infected Sf9 insect cells assessed as Kinact using AQT0794 as substrate measured up to 240 mins by fluorescence assay. An outline of the steps: as §1
For assay [12], the target named is T2, Epidermal growth factor receptor (Homo sapiens, UniProt P00533). Nature of the assay: Inhibition of recombinant human N-terminal GST-tagged EGFR wild type (669 to 1210 residues) expressed in baculovirus infected Sf21 insect cells insect cells using AQT0734 as substrate measured up to 240 mins by fluorescence assay.
Assay [13] concerns Epidermal growth factor receptor (Homo sapiens), P00533 [L858R,T790M]. The following applies: Sf21, time <= 240.0 min.
For assay [14], the species on record is Homo sapiens. Nature of the assay: Selectivity ratio of Ki for human N-terminal GST-tagged EGFR wild type (669 to 1210 residues) (unknown origin) to Ki for human N-terminal GST-tagged EGFR L858R/T790M mutant (669 to 1210 residues) (unknown origin).
In assay [15] the target is T2, Epidermal growth factor receptor. The following applies: Sf21, time <= 240.0 min.

Activity calls are given as the source filed them. The rule behind the calls is not given here.

T1 sequence (P04626 whole entry, the tested form may be a part): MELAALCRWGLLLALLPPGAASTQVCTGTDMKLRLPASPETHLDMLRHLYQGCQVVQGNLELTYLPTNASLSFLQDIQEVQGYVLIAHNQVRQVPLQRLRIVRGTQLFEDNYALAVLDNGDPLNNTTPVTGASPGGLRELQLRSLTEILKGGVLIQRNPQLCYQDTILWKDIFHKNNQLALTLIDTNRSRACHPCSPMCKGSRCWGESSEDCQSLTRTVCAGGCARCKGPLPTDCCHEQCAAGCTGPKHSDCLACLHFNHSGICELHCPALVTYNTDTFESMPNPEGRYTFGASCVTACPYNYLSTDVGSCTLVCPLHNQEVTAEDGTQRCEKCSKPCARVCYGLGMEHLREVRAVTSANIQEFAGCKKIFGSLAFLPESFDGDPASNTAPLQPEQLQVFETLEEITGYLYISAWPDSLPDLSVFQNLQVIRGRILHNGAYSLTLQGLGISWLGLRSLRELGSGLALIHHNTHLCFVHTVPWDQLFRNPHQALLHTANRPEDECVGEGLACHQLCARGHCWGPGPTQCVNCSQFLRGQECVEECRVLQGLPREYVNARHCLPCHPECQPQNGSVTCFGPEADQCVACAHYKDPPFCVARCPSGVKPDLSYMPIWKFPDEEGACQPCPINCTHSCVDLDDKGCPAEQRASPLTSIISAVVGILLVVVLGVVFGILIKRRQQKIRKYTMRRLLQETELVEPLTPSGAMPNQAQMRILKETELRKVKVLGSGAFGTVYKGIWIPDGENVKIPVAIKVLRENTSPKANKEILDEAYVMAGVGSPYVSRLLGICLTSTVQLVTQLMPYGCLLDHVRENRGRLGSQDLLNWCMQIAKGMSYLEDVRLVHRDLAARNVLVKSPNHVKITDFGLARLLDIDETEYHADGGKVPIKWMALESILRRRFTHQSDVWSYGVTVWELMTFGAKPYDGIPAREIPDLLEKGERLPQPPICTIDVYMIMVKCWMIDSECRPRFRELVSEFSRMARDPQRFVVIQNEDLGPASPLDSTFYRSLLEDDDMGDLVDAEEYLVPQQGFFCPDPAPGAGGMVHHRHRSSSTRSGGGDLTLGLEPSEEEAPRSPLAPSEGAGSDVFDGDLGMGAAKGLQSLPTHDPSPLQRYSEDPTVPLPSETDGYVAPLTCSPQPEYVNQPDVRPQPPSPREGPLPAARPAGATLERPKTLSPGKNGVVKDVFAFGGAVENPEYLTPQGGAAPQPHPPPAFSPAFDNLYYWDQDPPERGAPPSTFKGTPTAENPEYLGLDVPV
Sequence of Epidermal growth factor receptor (Homo sapiens), P00533 [L858R,T790M] (P00533 whole entry T790M/L858R, looked up, the tested form may be a part): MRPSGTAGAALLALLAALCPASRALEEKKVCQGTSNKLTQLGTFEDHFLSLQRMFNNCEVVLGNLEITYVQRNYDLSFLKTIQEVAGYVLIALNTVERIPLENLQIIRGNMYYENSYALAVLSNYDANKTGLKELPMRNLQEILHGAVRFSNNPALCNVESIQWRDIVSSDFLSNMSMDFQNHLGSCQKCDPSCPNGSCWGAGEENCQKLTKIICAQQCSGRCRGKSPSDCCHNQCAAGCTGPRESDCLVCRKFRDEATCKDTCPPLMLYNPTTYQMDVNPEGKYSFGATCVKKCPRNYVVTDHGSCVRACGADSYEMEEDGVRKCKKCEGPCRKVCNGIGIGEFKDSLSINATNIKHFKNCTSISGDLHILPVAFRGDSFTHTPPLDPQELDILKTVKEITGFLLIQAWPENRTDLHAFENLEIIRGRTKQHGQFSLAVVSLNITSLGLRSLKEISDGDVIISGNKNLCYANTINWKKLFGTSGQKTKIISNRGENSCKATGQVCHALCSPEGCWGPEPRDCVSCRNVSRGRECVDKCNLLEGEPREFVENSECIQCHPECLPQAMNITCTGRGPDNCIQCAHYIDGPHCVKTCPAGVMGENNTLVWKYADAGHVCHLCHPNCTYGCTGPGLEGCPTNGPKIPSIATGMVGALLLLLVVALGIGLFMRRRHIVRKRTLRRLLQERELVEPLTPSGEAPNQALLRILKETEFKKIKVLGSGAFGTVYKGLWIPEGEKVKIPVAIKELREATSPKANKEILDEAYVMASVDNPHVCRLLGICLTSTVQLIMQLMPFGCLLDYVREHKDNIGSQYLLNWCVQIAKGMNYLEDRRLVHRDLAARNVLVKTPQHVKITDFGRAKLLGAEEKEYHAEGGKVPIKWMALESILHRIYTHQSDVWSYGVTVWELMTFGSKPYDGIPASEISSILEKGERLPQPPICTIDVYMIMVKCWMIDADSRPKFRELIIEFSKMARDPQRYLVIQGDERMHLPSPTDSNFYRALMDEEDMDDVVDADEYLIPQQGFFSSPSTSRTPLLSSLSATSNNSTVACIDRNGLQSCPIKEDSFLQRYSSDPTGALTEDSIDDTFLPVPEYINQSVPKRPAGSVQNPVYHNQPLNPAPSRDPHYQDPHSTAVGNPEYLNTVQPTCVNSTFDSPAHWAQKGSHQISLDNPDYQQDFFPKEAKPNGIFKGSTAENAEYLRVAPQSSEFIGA
T2 sequence (P00533 whole entry, the tested form may be a part): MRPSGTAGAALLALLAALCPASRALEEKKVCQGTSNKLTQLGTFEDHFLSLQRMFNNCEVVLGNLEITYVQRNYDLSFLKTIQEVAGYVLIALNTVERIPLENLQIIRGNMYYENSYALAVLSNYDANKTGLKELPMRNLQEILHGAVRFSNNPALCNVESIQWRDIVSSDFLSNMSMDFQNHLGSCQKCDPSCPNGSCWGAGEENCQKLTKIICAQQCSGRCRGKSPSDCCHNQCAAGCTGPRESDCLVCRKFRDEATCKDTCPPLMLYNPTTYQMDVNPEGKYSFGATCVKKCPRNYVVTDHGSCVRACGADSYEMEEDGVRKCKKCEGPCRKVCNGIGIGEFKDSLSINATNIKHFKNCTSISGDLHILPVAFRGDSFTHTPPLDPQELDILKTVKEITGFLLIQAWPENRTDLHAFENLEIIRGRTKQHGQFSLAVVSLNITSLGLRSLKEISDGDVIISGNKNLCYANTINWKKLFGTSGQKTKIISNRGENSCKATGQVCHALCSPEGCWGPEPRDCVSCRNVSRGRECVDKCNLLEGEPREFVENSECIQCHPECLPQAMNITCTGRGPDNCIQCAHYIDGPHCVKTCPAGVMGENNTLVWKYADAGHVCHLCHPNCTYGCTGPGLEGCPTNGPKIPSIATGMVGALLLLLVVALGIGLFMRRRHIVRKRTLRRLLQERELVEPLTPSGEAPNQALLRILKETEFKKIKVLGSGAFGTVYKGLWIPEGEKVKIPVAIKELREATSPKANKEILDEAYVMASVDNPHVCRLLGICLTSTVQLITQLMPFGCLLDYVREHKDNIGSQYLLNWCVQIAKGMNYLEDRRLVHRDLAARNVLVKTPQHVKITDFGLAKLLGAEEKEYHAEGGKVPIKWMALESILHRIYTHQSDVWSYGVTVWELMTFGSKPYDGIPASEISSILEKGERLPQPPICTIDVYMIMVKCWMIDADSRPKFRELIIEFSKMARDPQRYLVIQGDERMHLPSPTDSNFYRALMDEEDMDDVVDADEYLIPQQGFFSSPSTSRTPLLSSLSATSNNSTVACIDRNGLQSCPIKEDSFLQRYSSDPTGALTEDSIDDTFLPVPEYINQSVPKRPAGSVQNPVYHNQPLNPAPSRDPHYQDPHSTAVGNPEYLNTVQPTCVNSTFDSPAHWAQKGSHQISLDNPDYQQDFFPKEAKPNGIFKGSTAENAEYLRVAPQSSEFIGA
Sequence of Epidermal growth factor receptor (Homo sapiens, UniProt P00533, L858R/T790M) (P00533 25-1210 T790M/L858R limits assumed): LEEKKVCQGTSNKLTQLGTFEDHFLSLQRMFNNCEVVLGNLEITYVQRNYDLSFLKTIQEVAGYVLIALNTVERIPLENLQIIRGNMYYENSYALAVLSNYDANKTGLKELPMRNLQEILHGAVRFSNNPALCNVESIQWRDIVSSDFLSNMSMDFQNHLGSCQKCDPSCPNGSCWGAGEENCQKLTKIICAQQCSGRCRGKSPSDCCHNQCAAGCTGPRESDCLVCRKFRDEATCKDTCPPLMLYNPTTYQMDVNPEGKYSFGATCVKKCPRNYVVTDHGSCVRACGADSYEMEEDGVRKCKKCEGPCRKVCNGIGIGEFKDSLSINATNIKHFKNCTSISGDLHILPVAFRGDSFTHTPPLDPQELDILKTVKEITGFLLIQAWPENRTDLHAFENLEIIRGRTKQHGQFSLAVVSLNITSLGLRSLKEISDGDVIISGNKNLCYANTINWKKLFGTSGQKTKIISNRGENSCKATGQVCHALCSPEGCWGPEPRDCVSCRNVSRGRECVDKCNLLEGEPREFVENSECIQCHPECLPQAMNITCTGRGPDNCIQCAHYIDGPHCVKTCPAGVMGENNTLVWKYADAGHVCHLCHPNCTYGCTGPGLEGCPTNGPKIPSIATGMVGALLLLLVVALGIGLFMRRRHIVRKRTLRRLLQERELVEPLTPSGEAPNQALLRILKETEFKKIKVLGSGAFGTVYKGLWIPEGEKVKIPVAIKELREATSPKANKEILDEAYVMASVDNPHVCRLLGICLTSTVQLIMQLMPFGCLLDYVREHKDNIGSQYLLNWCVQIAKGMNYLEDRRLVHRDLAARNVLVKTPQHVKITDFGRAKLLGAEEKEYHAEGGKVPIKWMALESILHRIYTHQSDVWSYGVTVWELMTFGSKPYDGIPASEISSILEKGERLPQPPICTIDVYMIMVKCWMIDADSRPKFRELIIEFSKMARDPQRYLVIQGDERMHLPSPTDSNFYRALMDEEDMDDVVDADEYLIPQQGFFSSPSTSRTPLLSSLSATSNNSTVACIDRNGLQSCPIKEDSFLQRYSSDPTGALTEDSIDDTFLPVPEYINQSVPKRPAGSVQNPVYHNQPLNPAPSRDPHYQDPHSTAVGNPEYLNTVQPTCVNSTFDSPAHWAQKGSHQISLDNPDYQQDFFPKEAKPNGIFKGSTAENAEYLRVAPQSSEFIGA

On to `C=CC(=O)Nc1ccc(OC)c(Nc2cc(-c3[nH]c(SC)nc3-c3ccc(F)cc3)ccn2)c1`, for which the Ki in assay [1] worked out at 142 nM. For the same compound, the EC50 in [2] was 21 nM; in assay [5] it was 0.51 nM. In addition, the inhibition entry in [3] and in [4] was “Active” throughout.
For `C=CC(=O)Nc1cc(Nc2nccc(-n3cc(CN(C)C)c(-c4ccccc4)n3)n2)c(OC)cc1N1CCOCC1` [LAZERTINIB], the inhibition constant (Ki) in assay [1] came to 437 nM; in assay [10], 34 nM; in assay [12], 271 nM. Besides, the EC50 was 7.4 nM in [2], > 100 nM in [8] and 4.8 nM in assay [5]. The figures for the Selectivity ratio in assay [6] and in [9] were 0.36 and 3.2, respectively. Also, the Ratio in assay [7] is 6310 M⁻¹ s⁻¹. In addition, the inhibition result in assay [3] and in assay [4] was “Active” each time. In addition, the figures for the Kinact in [11], in assay [13] and in [15] were 0.166 min⁻¹, 0.235 min⁻¹ and 0.648 min⁻¹, respectively. Further, the Ratio Ki in [14] was found to be 8.
In the case of `C=CC(=O)Nc1cc(Nc2nccc(-c3cn(C)c4ccccc34)n2)c(OC)cc1N(C)CCN(C)C` [OSIMERTINIB], the EC50 in [2] was 14 nM; in assay [8], 34 nM; in assay [5], 3.2 nM. In [4], the inhibition result was “Active”.

As usually defined, the Ki is a dissociation constant, usually derived from enzyme kinetics or from competition with a known ligand. For orientation: EC50 means the concentration needed to bring the measured effect to its halfway point.
